Key:
[1] = system: Mycolicibacterium smegmatis; test: Inhibition of Mycobacterium smegmatis Mca at 250 uM after 10 mins by HPLC analysis
Summary of the method: (§1)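 Native Mca purified from M. smegmatis by (NH4)2SO4 cut (15–50%), DEAE, hydroxyapatite and size-exclusion HPLC. 8.0 nmol of the bimane substrate MSmB and 8.0 nmol inhibitor (250 µM each) in Na-Hepes pH 7.5 with NaCl, 40 µl final volume, run 10 min at 37 °C. Stopped with acetonitrile/TFA and 60 °C for 10 min. Product read by C-18 HPLC with fluorescence detection (ex 396/em 482 nm).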

[2] = biological target: T1, 1D-myo-inositol 2-acetamido-2-deoxy-alpha-D-glucopyranoside deacetylase (Mycobacterium tuberculosis) (UniProt P9WJN3); test: Inhibition of Mycobacterium tuberculosis MshB expressed in Escherichia coli BL21 at 500 uM after 10 mins by HPLC analysis
T1 sequence (whole entry): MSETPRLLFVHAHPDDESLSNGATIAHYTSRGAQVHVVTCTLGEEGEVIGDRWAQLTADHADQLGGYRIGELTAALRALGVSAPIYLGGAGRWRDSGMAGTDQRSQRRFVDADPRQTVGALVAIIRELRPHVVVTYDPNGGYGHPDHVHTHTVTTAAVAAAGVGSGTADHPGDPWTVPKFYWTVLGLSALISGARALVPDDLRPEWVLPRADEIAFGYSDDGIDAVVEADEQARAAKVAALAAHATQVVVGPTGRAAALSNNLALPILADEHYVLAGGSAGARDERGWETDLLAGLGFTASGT
Summary of the method: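 Recombinant MshB (E. coli BL21(DE3) pLysS, purified) assayed with GlcNAc-Ins and inhibitor, each at 500 μM, in 40 μl with 1.0 μmol Na-Hepes pH 7.5, 1.0 μmol NaCl, 3.26 μg MshB; 10 min at 37 °C; stopped with acetonitrile/TFA, 60 °C 10 min; GlcN-Ins measured by C-18 hplc as AccQ-Fluor derivative; percent inhibition.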

[3] = biological target: T2, 1D-myo-inositol 2-acetamido-2-deoxy-alpha-D-glucopyranoside deacetylase (Mycobacterium tuberculosis, UniProt P9WJN3); test: Inhibition of Mycobacterium tuberculosis MshB expressed in Escherichia coli BL21 after 10 mins by HPLC analysis
T2 sequence (P9WJN3 whole entry): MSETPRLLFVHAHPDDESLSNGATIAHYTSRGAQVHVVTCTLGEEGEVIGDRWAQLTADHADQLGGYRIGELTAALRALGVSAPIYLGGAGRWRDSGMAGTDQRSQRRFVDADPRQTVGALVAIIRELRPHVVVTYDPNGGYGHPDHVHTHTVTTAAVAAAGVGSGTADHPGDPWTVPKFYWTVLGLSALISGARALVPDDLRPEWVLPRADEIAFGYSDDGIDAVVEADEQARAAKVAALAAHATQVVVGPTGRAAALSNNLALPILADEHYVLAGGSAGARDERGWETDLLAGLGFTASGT

[4] = biological target: T1, 1D-myo-inositol 2-acetamido-2-deoxy-alpha-D-glucopyranoside deacetylase (Mycobacterium tuberculosis); test: Activity at Mycobacterium tuberculosis MshB expressed in Escherichia coli BL21 at 250 uM assessed per mg of protein by HPLC analysis
Summary of the method: (§2)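 Recombinant MshB from E. coli BL21(DE3) pLysS (IPTG 0.4 mM, 18 °C) purified by DEAE, Zn-IMAC and gel filtration. Substrates (GlcNAc glycosides, 250 μM for single-point comparison) incubated with 8.15 μg MshB, 1 μmol NaCl, 1 μmol Hepes pH 7.5 in 40 μl, 10 min, 37 °C; product quantified by C-18 hplc (UV for phenyl aglycons, dansylated for cyclohexyl) against complete-cleavage calibration curves.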

[5] = biological target: T1, 1D-myo-inositol 2-acetamido-2-deoxy-alpha-D-glucopyranoside deacetylase (Mycobacterium tuberculosis); test: Ratio of Kcat to Km for Mycobacterium tuberculosis MshB
Summary of the method: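 GlcNAc-Ins varied 50–2000 μM with 3.26 μg purified recombinant MshB, 1.0 μmol Na-Hepes pH 7.5, 1.0 μmol NaCl in 40 μl, 10 min at 37 °C; GlcN-Ins quantified by hplc as AccQ-Fluor derivative.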

[6] = system: Mycolicibacterium smegmatis; test: Activity at Mycobacterium smegmatis Mca by HPLC analysis; summary of the method: as §1
[7] = substrate: CC(=O)N[C@@H]1[C@@H](O)[C@H](O)[C@@H](CO)O[C@@H]1Sc1ccccc1; test: (§3) Activity at Mycobacterium tuberculosis MshB expressed in Escherichia coli BL21 by HPLC analysis; summary of the method: as §2
[8] = substrate: CC(=O)N[C@H]1[C@@H](O[C@@H]2[C@H](O)[C@H](O)[C@@H](O)[C@H](O)[C@H]2O)O[C@H](CO)[C@@H](O)[C@@H]1O; test: as §3; summary of the method: as §2
[9] = substrate: CC(=O)N[C@@H]1[C@@H](O)[C@H](O)[C@@H](CO)O[C@@H]1Sc1ccccc1; test: (§4) Activity at Mycobacterium tuberculosis MshB expressed in Escherichia coli BL21 assessed per mg of protein by HPLC analysis; summary of the method: as §2
[10] = substrate: CC(=O)N[C@H]1[C@@H](O[C@@H]2[C@H](O)[C@H](O)[C@@H](O)[C@H](O)[C@H]2O)O[C@H](CO)[C@@H](O)[C@@H]1O; test: as §4; summary of the method: as §2

CC1=C(CCCCC(=O)N[C@@H]2[C@@H](O)[C@H](O)[C@@H](CO)O[C@@H]2Sc2ccccc2)C(=O)c2c(O)cccc2C1=O
inhibition [1]: 23.2% | inhibition [2]: 81.4% | Ki [3]: 94 µM

C=CC[C@H]1[C@H](OC2CCCCC2)O[C@H](CO)[C@@H](O)[C@@H]1O
inhibition [1]: 9.3% | inhibition [2]: 0%

CO[C@H]1OCC(S[C@H]2O[C@H](CO)[C@@H](O)[C@H](O)[C@H]2NC(C)=O)C[C@H]1O (stereo partly drawn)
inhibition [1]: 27% | inhibition [2]: 0%

CC(=O)N[C@@H]1[C@@H](O)[C@H](O)[C@@H](CO)O[C@@H]1SC1CCCCC1
Activity [4]: 6.11 nmol/min/mg

CC(=O)N[C@@H]1[C@@H](O)[C@H](O)[C@@H](CO)O[C@@H]1Sc1ccccc1
Activity [4]: 27 nmol/min/mg | Ratio [5]: 69.4 M⁻¹ s⁻¹

CC(=O)N[C@@H](CSSc1ccc2cc(O)ccc2c1)C(=O)NC1[C@@H](OC2[C@H](O)[C@H](O)C(O)[C@@H](O)[C@H]2O)O[C@H](CO)[C@@H](O)[C@@H]1O (stereo partly drawn)
Km [6]: 328 µM

O=C(Nc1ccccc1)N[C@@H]1[C@@H](O)[C@H](O)[C@@H](CO)O[C@@H]1SC1CCCCC1
inhibition [1]: 15% | inhibition [2]: 17%

CC(=O)C[C@H]1[C@@H](OC2CCCCC2)O[C@H](CO)[C@@H](O)[C@@H]1O
inhibition [1]: 17.2% | inhibition [2]: 6.7%

CC(=O)N[C@@H]1[C@@H](O)[C@H](O)[C@@H](CO)O[C@H]1SCc1ccccc1
inhibition [1]: 0% | inhibition [2]: 13.3%

CC(O)C[C@H]1[C@@H](OC2CCCCC2)O[C@H](CO)[C@@H](O)[C@@H]1O (stereo partly drawn)
inhibition [1]: 20.5% | inhibition [2]: 11.4%

CC1=C(CCCC(=O)N[C@@H]2[C@@H](O)[C@H](O)[C@@H](CO)O[C@@H]2Sc2ccccc2)C(=O)c2c(O)cccc2C1=O
inhibition [1]: 37.8% | inhibition [2]: 81.6%

CC(=O)N[C@@H]1[C@@H](O)[C@H](O)[C@@H](CO)O[C@H]1Sc1ccccc1
inhibition [1]: 0% | inhibition [2]: 15.1%

CC(=O)N[C@H]1[C@@H](O[C@@H]2[C@H](O)[C@H](O)[C@@H](O)[C@H](O)[C@H]2O)O[C@H](CO)[C@@H](O)[C@@H]1O
Activity [4]: 106 nmol/min/mg | Ratio [5]: 690 M⁻¹ s⁻¹

OC[C@H]1O[C@H](OC2CCCCC2)[C@@H]2CC(O)CO[C@H]2[C@@H]1O (stereo partly drawn)
inhibition [1]: 35% | inhibition [2]: 6.6%

CC(=N)N[C@@H]1[C@@H](O)[C@H](O)[C@@H](CO)O[C@@H]1SC1CCCCC1
inhibition [1]: 6.8% | inhibition [2]: 0%

CC(=O)N[C@@H]1[C@@H](O)[C@H](O)[C@@H](CO)O[C@@H]1Sc1ccc([N+](=O)[O-])cc1[N+](=O)[O-]
inhibition [1]: 0% | inhibition [2]: 29.4%

C=CC[C@H]1[C@@H](OC2CCCCC2)O[C@H](CO)[C@@H](O)[C@@H]1O
inhibition [1]: 73.8% | inhibition [2]: 0%

CS(=O)(=O)N[C@@H]1[C@@H](O)[C@H](O)[C@@H](CO)O[C@@H]1SC1CCCCC1
inhibition [1]: 0% | inhibition [2]: 0%

CC(=O)N[C@H]1[C@@H](OC2CCCCC2)O[C@H](CO)[C@@H](O)[C@@H]1O
Activity [4]: 6.07 nmol/min/mg

CCC[C@H]1[C@@H](OC2CCCCC2)O[C@H](CO)[C@@H](O)[C@@H]1O
inhibition [1]: 22% | inhibition [2]: 0%

CC1=C(CCCCCC(=O)N[C@@H]2[C@@H](O)[C@H](O)[C@@H](CO)O[C@@H]2Sc2ccccc2)C(=O)c2c(O)cccc2C1=O
inhibition [1]: 44.5% | inhibition [2]: 94.8% | Ki [3]: 16.8 µM

N[C@@H]1[C@@H](O)[C@H](O)[C@@H](CO)O[C@@H]1Sc1ccccc1
inhibition [1]: 17% | inhibition [2]: 6.1%

N[C@@H]1[C@@H](O)[C@H](O)[C@@H](CO)O[C@@H]1SC1CCCCC1
inhibition [1]: 0% | inhibition [2]: 16.4%

OC[C@H]1O[C@H](OC2CCCCC2)[C@H](CC2CO2)[C@@H](O)[C@@H]1O (stereo partly drawn)
inhibition [1]: 19.4% | inhibition [2]: 19.7%

O=C(CCl)N[C@@H]1[C@@H](O)[C@H](O)[C@@H](CO)O[C@@H]1SC1CCCCC1
inhibition [1]: 0% | inhibition [2]: 14.9%

CC1=C(CCC(=O)N[C@@H]2[C@@H](O)[C@H](O)[C@@H](CO)O[C@@H]2Sc2ccccc2)C(=O)c2c(O)cccc2C1=O
inhibition [1]: 28.8% | inhibition [2]: 57.4% | Ki [3]: 167 µM

B1: 1D-myo-inositol 2-acetamido-2-deoxy-alpha-D-glucopyranoside deacetylase (Mycobacterium tuberculosis), P9WJN3 (protein)
chain: MSETPRLLFVHAHPDDESLSNGATIAHYTSRGAQVHVVTCTLGEEGEVIGDRWAQLTADHADQLGGYRIGELTAALRALGVSAPIYLGGAGRWRDSGMAGTDQRSQRRFVDADPRQTVGALVAIIRELRPHVVVTYDPNGGYGHPDHVHTHTVTTAAVAAAGVGSGTADHPGDPWTVPKFYWTVLGLSALISGARALVPDDLRPEWVLPRADEIAFGYSDDGIDAVVEADEQARAAKVAALAAHATQVVVGPTGRAAALSNNLALPILADEHYVLAGGSAGARDERGWETDLLAGLGFTASGT
Km [7]: 1700 µM | kcat [7]: 0.12 s⁻¹ | Km [8]: 348 µM | kcat [8]: 0.24 s⁻¹ | Vmax [9]: 214 nmol/min/mg | Vmax [10]: 437 nmol/min/mg
